Consider three compounds from article PMC5593424 (Bioorganic & medicinal chemistry letters, 2017).

The structures appear in SMILES notation.

The subject of test [1] is MDA-MA-468 breast cancer cells. Briefly: MTT cytotoxicity, MDA-MA-468. In kind it is cell-based. As to conditions: MDA-MA-468, MTT, 8-point dose response. In a few lines:
(§1)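 Cells exposed to an 8-point dose-response of test compound; viability read by MTT. Percent survival plotted against compound concentration on semi-log axes, and LD50 taken from that curve.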

For the next test, the target named is DDX39A (Homo sapiens, UniProt O00148). Nature of the test: ATPase dose-response against DDX39A. The class given is biochemical. As to conditions: 8-point dose-response.
In another test the test system is NCI-60 panel. Conditions: cited from earlier work.
For a further test, the system named is A549 lung cancer cells. Briefly: MTT cytotoxicity, A549. In kind it is cell-based. Conditions: 8-point dose response. The procedure, abridged:
as §1

The target in test [2] is T1, eIF4A (Homo sapiens, UniProt P60842). Briefly: malachite green eIF4A ATPase assay. The class given is biochemical. Conditions: for inhibition of eIF4A ATPase activity (IC50): 8-point dose-response, 500 nM eIF4A, 250 µM ATP.
In test [3] the target is T1, eIF4A. Briefly: fluorescence-dequenching eIF4A helicase assay. As to conditions: 100 µM compound, relative to DMSO control, eIF4B and ATP. The class given is biochemical. The procedure, abridged: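 RNA unwinding assay: a fluorescently labelled RNA strand is annealed to a template beside a black-hole quencher. Adding eIF4A, eIF4B and ATP releases the strand and dequenches the fluorophore. A large excess of blank template prevents reannealing. Test compounds used at 100 μM.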

The conditions of test [4]: cited from earlier work.

T1 sequence (P60842 whole entry): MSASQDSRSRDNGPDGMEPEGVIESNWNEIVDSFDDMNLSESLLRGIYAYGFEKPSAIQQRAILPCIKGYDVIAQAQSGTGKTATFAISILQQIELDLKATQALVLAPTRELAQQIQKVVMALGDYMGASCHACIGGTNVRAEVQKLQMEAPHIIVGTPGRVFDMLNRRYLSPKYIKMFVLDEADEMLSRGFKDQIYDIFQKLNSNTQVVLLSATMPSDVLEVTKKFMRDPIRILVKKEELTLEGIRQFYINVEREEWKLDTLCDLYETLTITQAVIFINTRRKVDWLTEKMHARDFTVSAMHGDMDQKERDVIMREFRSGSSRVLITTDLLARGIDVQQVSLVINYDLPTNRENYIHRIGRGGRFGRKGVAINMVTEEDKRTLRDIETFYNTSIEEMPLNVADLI
DDX39A, sequence (O00148 whole entry, species assumed): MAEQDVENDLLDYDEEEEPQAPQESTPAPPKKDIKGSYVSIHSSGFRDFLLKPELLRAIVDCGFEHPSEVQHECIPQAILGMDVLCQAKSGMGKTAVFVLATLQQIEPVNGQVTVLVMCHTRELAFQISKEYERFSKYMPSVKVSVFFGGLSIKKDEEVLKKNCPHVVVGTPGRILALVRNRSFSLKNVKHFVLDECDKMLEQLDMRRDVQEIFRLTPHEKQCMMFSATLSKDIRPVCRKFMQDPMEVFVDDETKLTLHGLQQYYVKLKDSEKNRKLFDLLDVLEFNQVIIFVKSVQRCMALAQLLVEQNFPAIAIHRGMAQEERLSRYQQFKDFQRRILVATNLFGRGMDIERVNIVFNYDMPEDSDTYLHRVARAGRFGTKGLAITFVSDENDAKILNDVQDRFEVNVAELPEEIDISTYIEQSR

For `CC(C)=C[C@@H]1C[C@H](C)c2c(O)cc(C)c3c2C1=C(C)C(=O)C3=O` [Compound 1, elisabatin A], the LD50 is given as 35.2 µM in test [1] and 40.2 µM with A549 lung cancer cells. Also, at DDX39A, the “inhibition of DDX39A” value is given as “modest inhibition”. The “activity against the NCI-60 panel” value with NCI-60 panel is “only modest activity”. In addition, at eIF4A [2], the “inhibition of eIF4A ATPase activity (IC50)” value is given as “single-digit”.

`C[C@H]1C[C@@]2(O[C@H]3C[C@H]4[C@@H]5CC[C@H]6C[C@H](O)CC[C@]6(C)[C@H]5[C@@H](O)C[C@]4(C)[C@H]3[C@@]2(C)O)OC1(C)C` [Compound 3, hippuristanol, reference compound]: the “inhibition of eIF4A helicase activity” value on eIF4A [3] was “near complete inhibition”.

In turn, `C=C1CC[C@@](C)(c2cc(Br)c(C)cc2O)[C@H]1C` [Compound 2, allolaurinterol] came in with an LD50 in test [1] of 31.7 µM. Besides, the antibiotic activity entry in test [4] is reported as “antibiotic activity”. Further, the “inhibition of eIF4A helicase activity” value against eIF4A [3] is “near complete inhibition”. This compound also yielded an LD50 in the test on A549 lung cancer cells of 41.4 µM. Also, at eIF4A [2], the affinity corresponds to a Ki of 3.86 µM and the “inhibition of eIF4A ATPase activity (IC50)” value is given as “single-digit”.
